Experimental data from ChEMBL document CHEMBL5029176, “Targeting Oncogenic Src Homology 2 Domain-Containing Phosphatase 2 (SHP2) by Inhibiting Its Protein-Protein Interactions” (J Med Chem, 2021).
Active and inactive are the calls of the source. No cut-off for these calls is given here. Where a SMILES comes first, the peptide text is derived from it.

Legend:
[1] = Stability in human serum assessed as degradation after 24 hrs by HPLC analysis; format: ADME, cell-free; conditions: read-out: Drug degradation
Summary of the method: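 Peptide stock in DMSO (5 mg/mL), 20 μL added to 1 mL 25 mM HEPES pH 7.6 plus 250 μL human serum at 37 °C; aliquots taken over 24 h, quenched in ethanol on ice, centrifuged, supernatant analysed by HPLC and HPLC-MS; peptide-buffer-ethanol controls run in parallel.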

[2] = Stability in DMEM buffer after 3 days by HPLC analysis; format: physicochemical; conditions: 72 h, time 3 day
Summary of the method: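 Same set-up as serum test but in DMEM, followed 72 h at 37 °C; monitored by HPLC with 5–50% B over 20 min.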

Homo sapiens [3] = species: Homo sapiens; experiment: Activation of human His-tagged SHP2 A27S mutant expressed in Escherichia coli (DE3) Rosetta2 competent cells using p-nitrophenyl phosphate as substrate at 10 uM measured after 30 mins
Summary of the method: (§1)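 Recombinant full-length SHP2 (wild type or mutant), His-tagged, Ni-NTA then anion-exchange and gel-filtration purified; 20 pmol in 200 μL buffer with 20 mM p-nitrophenyl phosphate, basal or stimulated with bisphosphorylated BTAM peptide; 30 min at 30 °C; phosphate release read at 405 nm; three replicates.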

Homo sapiens [4] = species: Homo sapiens; experiment: Activation of human His-tagged SHP2 D61H mutant expressed in Escherichia coli (DE3) Rosetta2 competent cells using p-nitrophenyl phosphate as substrate at 10 uM measured after 30 mins; summary of the method: as §1
Homo sapiens [5] = species: Homo sapiens; experiment: Activation of human His-tagged SHP2 E76V mutant expressed in Escherichia coli (DE3) Rosetta2 competent cells using p-nitrophenyl phosphate as substrate at 10 uM measured after 30 mins; summary of the method: as §1
Homo sapiens [6] = species: Homo sapiens; experiment: Activation of human His-tagged SHP2 F71I mutant expressed in Escherichia coli (DE3) Rosetta2 competent cells using p-nitrophenyl phosphate as substrate at 10 uM measured after 30 mins; summary of the method: as §1
[7] = test system: T1, Tyrosine-protein phosphatase non-receptor type 11 (Homo sapiens), Q06124 [E76K]; experiment: Activation of human His-tagged SHP2 E76K mutant expressed in Escherichia coli (DE3) Rosetta2 competent cells using p-nitrophenyl phosphate as substrate at 10 uM measured after 30 mins; summary of the method: as §1
T1 sequence (whole entry): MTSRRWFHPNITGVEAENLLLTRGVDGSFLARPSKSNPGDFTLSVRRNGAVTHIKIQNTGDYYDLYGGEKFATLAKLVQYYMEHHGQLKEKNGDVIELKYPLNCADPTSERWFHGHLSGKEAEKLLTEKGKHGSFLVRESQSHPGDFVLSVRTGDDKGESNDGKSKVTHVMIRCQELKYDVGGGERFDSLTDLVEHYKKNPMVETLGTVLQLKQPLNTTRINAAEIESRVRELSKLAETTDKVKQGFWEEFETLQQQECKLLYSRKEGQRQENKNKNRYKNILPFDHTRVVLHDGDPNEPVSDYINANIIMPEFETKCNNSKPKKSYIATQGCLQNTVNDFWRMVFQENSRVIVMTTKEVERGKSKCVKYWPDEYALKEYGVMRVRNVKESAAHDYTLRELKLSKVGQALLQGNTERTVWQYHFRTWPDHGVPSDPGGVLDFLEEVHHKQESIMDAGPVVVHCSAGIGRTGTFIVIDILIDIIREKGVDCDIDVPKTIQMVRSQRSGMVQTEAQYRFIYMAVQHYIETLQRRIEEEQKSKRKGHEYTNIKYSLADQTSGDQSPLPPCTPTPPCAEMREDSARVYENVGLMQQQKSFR

Danio rerio [8] = species: Danio rerio; experiment: Reversal of Shp2a-D61G-induced gastrulation defect in Zebrafish assessed as reduction in major/minor axis ratios by stereomicroscopic analysis; format: functional, organism-based; conditions: dose 0.3-5 µM
Summary of the method: (§2)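 One-cell zebrafish embryos microinjected (~1 nL) with 120 ng/μL mRNA for GFP-2A-Shp2-D61G or wild-type Shp2, with or without peptide at final 0.3, 3 or 5 μM (assuming ~500 nL embryo volume); GFP-expressing embryos selected, imaged laterally at 11 hpf by stereomicroscope; ovality as long/short axis ratio; survival followed through development; non-injected embryos as control.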

Danio rerio [9] = species: Danio rerio; experiment: Reversal of Shp2a-D61G-induced phenotypic defect in Zebrafish at 5 uM by stereomicroscopic analysis; format: functional, organism-based; summary of the method: as §2
Danio rerio [10] = species: Danio rerio; experiment: Induction of phenotypic defect in Zebrafish injected with wild type Shp2a at 3 uM measured after 11 hrs post fertilization by stereomicroscopic analysis; format: organism-based; conditions: in vivo
Summary of the method: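 Wild-type Shp2 mRNA (120 ng/μL) co-injected with peptide at final 3 μM into one-cell zebrafish embryos; GFP-positive embryos imaged laterally at 11 hpf by stereomicroscope; shape scored as long/short axis ratio.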

Danio rerio [11] = species: Danio rerio; experiment: Improvement in survival of Shp2a-D61G-injected Zebrafish embryos at 0.3 to 5 uM after 11 hrs post fertilization by stereomicroscopic analysis; format: functional, organism-based; conditions: Embryo, dose 0.3-5 µM; summary of the method: as §2
Danio rerio [12] = species: Danio rerio; experiment: Improvement in survival of wild type Shp2a-injected Zebrafish embryos at 3 uM after 11 hrs post fertilization by stereomicroscopic analysis; format: functional, organism-based; conditions: Embryo; summary of the method: as §2
[13] = Stability in human serum assessed as degradation after 3 hrs by HPLC analysis; format: ADME, cell-free; conditions: read-out: Drug degradation
Summary of the method: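 Peptide DMSO stock (5 mg/mL) added to 25 mM HEPES pH 7.6 with human serum (1 mL buffer + 250 μL serum) at 37 °C; followed 24 h. Aliquots withdrawn at fixed intervals, quenched in absolute ethanol, 15 min on ice, centrifuged; supernatant analysed by HPLC and HPLC-MS. Peptide/buffer/ethanol samples run in parallel.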

metabolised at 3 h [13] [%]	SMILES	metabolised at 24 h [1] [%]	Stability [2]	Activity (Homo sapiens [3])	Activity (Homo sapiens [4])	Activity (Homo sapiens [5])	Activity (Homo sapiens [6])	Activity [7]	Activity (Danio rerio [8])	Activity (Danio rerio [9])	Activity (Danio rerio [10])	Activity (Danio rerio [11])	Activity (Danio rerio [12])
–	CC[C@H](C)[C@H](NC(=O)[C@H](Cc1ccc(C(F)(F)P(=O)(O)O)cc1)NC(=O)[C@H](CC(N)=O)NC(=O)[C@H](CC(C)C)NC(=O)CNC(C)=O)C(=O)N[C@@H](CC(=O)O)C(=O)N[C@@H](CC(C)C)C(=O)N[C@@H](CC(=O)O)C(=O)N[C@@H](Cc1c[nH]c2ccccc12)C(N)=O	< 50	Stable	inactive	inactive	inactive	inactive	inactive	Dose-Dependent Effect	Active	Non-Toxic	Dose-Dependent Effect	inactive
100	CC[C@H](C)[C@H](NC(=O)[C@H](C)NC(=O)[C@H](CCCCN)NC(=O)CNC(=O)[C@H](Cc1ccc(O)cc1)NC(=O)[C@H](Cc1ccc(O)cc1)NC(=O)[C@H](CCCCN)NC(=O)[C@H](Cc1ccccc1)NC(=O)[C@@H](N)Cc1c[nH]c2ccccc12)C(=O)N[C@@H](Cc1ccc(O)cc1)C(=O)O (H-WFKYYGKAIY-OH)	–	–	–	–	–	–	–	–	–	–	–	–
–	CC[C@H](C)[C@H](NC(=O)[C@H](Cc1ccc(OP(=O)(O)O)cc1)NC(=O)[C@H](CC(N)=O)NC(=O)[C@H](CC(C)C)NC(C)=O)C(=O)N[C@@H](CC(=O)O)C(=O)N[C@@H](CC(C)C)C(=O)N[C@@H](CC(=O)O)C(=O)N[C@@H](Cc1c[nH]c2ccccc12)C(N)=O	< 50	–	–	–	–	–	–	–	–	–	–	–
